Measurements from ChEMBL document CHEMBL2086311, “UDP made a highly promising stable, potent, and selective P2Y6-receptor agonist upon introduction of a boranophosphate moiety” (Bioorg Med Chem, 2012).

Key:
P2Y purinoceptor 6 [1] = biological target: T1, P2Y purinoceptor 6 (Homo sapiens, UniProt Q15077); assay: Agonist activity at human P2Y6 receptor; format: functional
Method in brief: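 Human P2Y6 receptor-GFP construct stably expressed in 1321N1 astrocytoma cells (no endogenous P2X/P2Y). Cells loaded with 2 µM fura-2/AM plus 0.02% pluronic acid in Na-HBS (pH 7.4), 30 min, 37 °C. Superfused at 37 °C with nucleotide, usually 10^-8 M to at least 10^-5 M. [Ca2+]i read as 340/380 nm excitation ratio, emission 510 nm. EC50 from concentration–response curves.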

P2Y purinoceptor 6 [2] = biological target: T1, P2Y purinoceptor 6; assay: Agonist activity at human GFP-tagged P2Y6 receptor expressed in human 1321N1 cells assessed as intracellular calcium mobilization by fura2/AM-based fluorescence spectrophotometry; format: functional, cell-based
Method in brief: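 Human P2Y2, P2Y4 or P2Y6 receptors with GFP fusion, stably expressed in 1321N1 astrocytoma cells (no endogenous P2X/P2Y), selected with 0.5 mg/mL G418. Cells on coverslips at ~80% density were loaded with 2 µM fura 2/AM plus 0.02% pluronic acid in Na-HBS pH 7.4 for 30 min at 37 °C. Nucleotide was superfused at 37 °C, usually 10^-8 to ≥10^-5 M, sometimes to 10^-4 M. Read-out was 340/380 nm excitation ratio at 510 nm emission. Values are mean maximal amplitude ± SE.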

[3] = Half life in KCl/HCl buffer by 31P-NMR analysis at pH 1.4; format: physicochemical
Method in brief: (§1)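 Sodium salt dissolved in KCl/HCl buffer pH 1.4 containing D2O, held at 37 °C. 31P NMR spectra taken at 15 min, 1 h or 24 h intervals, about every 24 h in multi-day runs. Hydrolysis rate taken from change in integration of one starting-material phosphate signal over time, fit to a pseudo-first-order model.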

[4] = biological target: T2, Ectonucleotide pyrophosphatase/phosphodiesterase family member 1 (Homo sapiens, UniProt P22413); assay: Hydrolytic stability of the compound assessed as human NPP1-mediated hydrolysis measuring UMP formation after 2 hrs by HPLC analysis; format: ADME; design: scale not given: the % may be the effect or the level left
T2 sequence (P22413 whole entry): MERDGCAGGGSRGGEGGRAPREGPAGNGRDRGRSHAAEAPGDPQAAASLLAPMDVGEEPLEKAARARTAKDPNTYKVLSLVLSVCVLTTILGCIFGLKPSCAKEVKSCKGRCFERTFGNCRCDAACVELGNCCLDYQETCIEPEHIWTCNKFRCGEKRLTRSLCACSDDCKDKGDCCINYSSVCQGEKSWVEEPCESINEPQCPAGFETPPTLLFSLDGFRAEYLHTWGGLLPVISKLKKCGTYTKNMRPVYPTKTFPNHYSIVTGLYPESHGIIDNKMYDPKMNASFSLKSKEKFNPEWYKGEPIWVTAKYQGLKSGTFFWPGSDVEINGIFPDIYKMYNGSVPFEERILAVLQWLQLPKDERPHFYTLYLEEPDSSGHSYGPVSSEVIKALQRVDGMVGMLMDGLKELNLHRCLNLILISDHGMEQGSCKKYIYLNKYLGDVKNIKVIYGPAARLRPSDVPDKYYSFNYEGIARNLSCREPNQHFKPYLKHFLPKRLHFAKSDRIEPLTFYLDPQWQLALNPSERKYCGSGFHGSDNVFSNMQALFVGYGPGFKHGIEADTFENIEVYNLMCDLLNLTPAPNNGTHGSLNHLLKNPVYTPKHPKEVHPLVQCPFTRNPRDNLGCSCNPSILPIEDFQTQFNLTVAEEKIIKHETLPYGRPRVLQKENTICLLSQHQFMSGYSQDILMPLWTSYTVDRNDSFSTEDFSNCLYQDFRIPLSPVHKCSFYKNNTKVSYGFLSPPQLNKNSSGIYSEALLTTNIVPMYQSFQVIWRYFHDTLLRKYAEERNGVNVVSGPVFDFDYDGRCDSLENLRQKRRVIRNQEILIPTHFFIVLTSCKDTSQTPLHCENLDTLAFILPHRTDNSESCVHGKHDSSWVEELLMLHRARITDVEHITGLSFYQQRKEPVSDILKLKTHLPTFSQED
Method in brief: (§2)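 Human NPP1 (56.15 µg) or NPP3 (57.78 µg) extract was pre-incubated 3 min at 37 °C in 1 mM CaCl2, 200 mM NaCl, 10 mM KCl, 100 mM Tris pH 8.5. Reaction was started with 4 mM compound stock and stopped after 2 h (NPP1) or 3 h (NPP3) in ice-cold 1 M perchloric acid, then neutralized with KOH. HPLC measured the nucleoside monophosphate peak area minus a no-enzyme acid control. Mean ± S.D. of two experiments.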

Serum [5] = assay: Drug metabolism in human serum assessed as nucleoside 5'-monophosphate formation incubated up to 24 hrs by HPLC analysis; format: ADME, cell-free
Method in brief: (§3)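 Samples held 0.1 mg compound with human blood serum (180 µL) and RPMI-1640 (540 µL) at 37 °C for 0–24 h. At each time point they were heated to 80 °C for 30 min, treated with CM Sephadex, centrifuged and chloroform-extracted. Analysis was reverse-phase HPLC on peak integrals. Degradation was taken relative to a no-serum control carried through the same workup, and half-lives came from the time course.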

Serum [6] = assay: Drug metabolism in human serum assessed as nucleoside formation incubated up to 24 hrs by HPLC analysis; format: ADME, cell-free; method in brief: as §3
[7] = Half life in human serum by HPLC analysis; format: ADME, cell-free
Method in brief: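 Compound (0.1 mg) incubated with human blood serum and RPMI-1640 medium at 37 °C for 0–24 h. Samples taken at 0.5–12 h intervals, heated to 80 °C for 30 min, treated with CM Sephadex and extracted with chloroform. Analysed by reverse-phase HPLC. Degradation from peak integration, corrected against a serum-free control given the same workup.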

[8] = Agonist activity at P2Y6 receptor in New Zealand White rabbit osteoclasts assessed as intracellular calcium mobilization by fura2-based microfluorimetric technique; format: functional, cell-based; conditions: Oryctolagus cuniculus
[9] = Drug degradation in KCl/HCl buffer assessed as inorganic phosphate formation by 31P-NMR analysis at pH 1.4; format: physicochemical; method in brief: as §1
[10] = Drug degradation in KCl/HCl buffer assessed as 5-OMe-uridine-H-phosphonate formation by 31P-NMR analysis at pH 1.4; format: physicochemical; method in brief: as §1
[11] = biological target: T3, NPP3 (ectonucleotide pyrophosphatase/phosphodiesterase family member 3) (Homo sapiens, UniProt O14638); assay: Hydrolytic stability of the compound assessed as human NPP3-mediated hydrolysis after 3 hrs by HPLC analysis; format: ADME; conditions: human NPP3 enzyme, read-out: Activity; method in brief: as §2
T3 sequence (O14638 whole entry): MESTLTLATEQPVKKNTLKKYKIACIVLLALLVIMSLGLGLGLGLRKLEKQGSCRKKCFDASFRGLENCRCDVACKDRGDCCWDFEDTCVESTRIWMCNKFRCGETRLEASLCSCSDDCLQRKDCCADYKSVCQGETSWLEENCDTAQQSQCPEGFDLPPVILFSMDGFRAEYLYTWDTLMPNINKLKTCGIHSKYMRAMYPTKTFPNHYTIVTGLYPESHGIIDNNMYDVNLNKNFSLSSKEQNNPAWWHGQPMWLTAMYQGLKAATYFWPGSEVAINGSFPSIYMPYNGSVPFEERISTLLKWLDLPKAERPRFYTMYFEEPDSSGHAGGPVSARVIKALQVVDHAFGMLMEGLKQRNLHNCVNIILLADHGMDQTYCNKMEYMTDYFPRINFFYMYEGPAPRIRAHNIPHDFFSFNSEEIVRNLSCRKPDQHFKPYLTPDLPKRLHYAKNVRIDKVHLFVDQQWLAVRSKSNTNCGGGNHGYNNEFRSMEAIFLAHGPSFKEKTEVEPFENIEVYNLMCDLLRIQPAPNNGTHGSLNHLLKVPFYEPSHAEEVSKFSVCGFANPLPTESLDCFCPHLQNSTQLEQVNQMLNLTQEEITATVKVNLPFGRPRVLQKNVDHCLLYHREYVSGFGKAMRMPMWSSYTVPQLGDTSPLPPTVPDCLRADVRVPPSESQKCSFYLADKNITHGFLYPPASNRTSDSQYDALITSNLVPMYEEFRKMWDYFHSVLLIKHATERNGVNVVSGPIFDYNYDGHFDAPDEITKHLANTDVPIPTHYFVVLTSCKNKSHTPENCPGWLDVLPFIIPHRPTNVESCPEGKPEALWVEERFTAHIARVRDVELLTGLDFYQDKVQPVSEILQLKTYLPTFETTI

[12] = biological target: T4, NPP1 (ectonucleotide pyrophosphatase/phosphodiesterase family member 1) (Homo sapiens, UniProt P22413); assay: Hydrolytic stability of the compound assessed as human NPP1-mediated hydrolysis after 2 hrs by HPLC analysis; format: ADME; conditions: human NPP1 enzyme, read-out: Activity
T4 sequence (P22413 whole entry): T2 sequence (P22413 whole entry)
Method in brief: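 Human NPP1 extract (56.15 µg) pre-incubated 3 min at 37 °C in 1 mM CaCl2, 200 mM NaCl, 10 mM KCl, 100 mM Tris pH 8.5. Reaction started with 4 mM compound stock and stopped at 2 h in ice-cold 1 M perchloric acid, then neutralized with KOH. Reverse-phase HPLC. Nucleoside monophosphate peak area taken minus an acid-treated no-enzyme control. Mean of two experiments.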

[13] = biological target: T2, Ectonucleotide pyrophosphatase/phosphodiesterase family member 1; assay: Hydrolytic stability of the compound assessed as human NPP1-mediated hydrolysis measuring 5-OMe-UMP formation after 2 hrs by HPLC analysis; format: ADME; design: scale not given: the % may be the effect or the level left; method in brief: as §2

T1 sequence (Q15077 whole entry, the tested form may be a part): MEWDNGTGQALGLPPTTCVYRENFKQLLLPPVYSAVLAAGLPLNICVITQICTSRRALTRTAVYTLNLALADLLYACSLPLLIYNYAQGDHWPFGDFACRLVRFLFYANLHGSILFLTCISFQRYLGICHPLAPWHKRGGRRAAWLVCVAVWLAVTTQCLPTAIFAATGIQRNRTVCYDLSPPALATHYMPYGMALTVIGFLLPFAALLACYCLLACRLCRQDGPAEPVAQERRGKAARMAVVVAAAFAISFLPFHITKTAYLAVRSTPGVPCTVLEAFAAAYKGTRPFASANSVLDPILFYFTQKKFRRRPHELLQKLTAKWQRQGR

| EC50 (P2Y purinoceptor 6 [1]) [nM] | half-life [3] [h] | Activity [4] [%] | Drug metabolism (Serum [5]) | Drug metabolism (Serum [6]) | half-life [7] [h] | EC50 [8] [nM] | Activity [13] [%] | Compound | EC50 (P2Y purinoceptor 6 [2]) [nM] | Drug degradation [9] | Drug degradation [10] | metabolised at 3 h [11] [%] | metabolised at 2 h [12] [%] |
| --- | --- | --- | --- | --- | --- | --- | --- | --- | --- | --- | --- | --- | --- |
| 47 | 288 | 50 | Active | Active | 2.4 | 500 | – | O=c1ccn([C@@H]2O[C@H](COP(=O)(O)OP(=O)(O)O)[C@@H](O)[C@H]2O)c(=O)[nH]1 [URIDINE_DIPHOSPHATE] | 150 | – | – | – | – |
| – | – | – | – | – | – | – | – | [BH3-][P@@](=O)(OC[C@H]1O[C@@H](n2cc(OC)c(=O)[nH]c2=O)[C@H](O)[C@@H]1O)OP(=O)([O-])[O-].[Na+].[Na+].[Na+] | – | Active | Active | – | – |
| – | – | – | Active | Active | 11.9 | – | 49 | COc1cn([C@@H]2O[C@H](COP(=O)(O)OP(=O)(O)O)[C@@H](O)[C@H]2O)c(=O)[nH]c1=O | – | – | – | 36 | – |

| Compound | EC50 (P2Y purinoceptor 6 [1]) [nM] | half-life [3] [h] | Activity [4] [%] | Drug metabolism (Serum [5]) | Drug metabolism (Serum [6]) | half-life [7] [h] | EC50 [8] [nM] | Activity [13] [%] | EC50 (P2Y purinoceptor 6 [2]) [nM] | Drug degradation [9] | Drug degradation [10] | metabolised at 3 h [11] [%] | metabolised at 2 h [12] [%] |
| --- | --- | --- | --- | --- | --- | --- | --- | --- | --- | --- | --- | --- | --- |
| B[P@@](=O)(OC[C@H]1O[C@@H](n2cc(OC)c(=O)[nH]c2=O)[C@H](O)[C@@H]1O)OP(=O)(O)O | – | – | – | Active | Active | 21 | – | – | 8 | – | – | 28 | 15 |
